The target in one series is Integrin alpha-V/beta-5 (Homo sapiens, UniProt P06756+P18084). Briefly: Binding affinity for alphaV-beta5 vitronectin receptor. It counts as protein-complex assay. The method in brief: (§1)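 Competitive radioligand binding to isolated human integrin, αvβ3 or αvβ5, with 3H-SK&F-107260 as the displaced ligand; Ki values are means of two to three separate experiments.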
A short description of series [1]: Half life period in rat. Conditions: in vivo. It counts as ADME, organism-based. The method in brief:
(§2)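 Rats (three per compound) dosed iv and po; plasma concentration–time data analysed non-compartmentally for half-life and clearance; oral bioavailability calculated from dose-normalized iv and po AUC (area under plasma concentration–time curve).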

Series [2] is described as follows: Oral bioavailability in rat. Type of series: ADME, organism-based. The settings on record: in vivo. An outline of the steps: as §2
Series [3] can be described thus: Plasma clearance in rat. Type of series: ADME, organism-based. Conditions: read-out: Clp. The method in brief:
as §2

Series [4] has as its target T1, Integrin alpha-V/beta-3 (Homo sapiens, UniProt P05106+P06756). Briefly: Binding affinity for alphav/beta 3 vitronectin receptor in HEK cells. It counts as cell-based, HEK293. The method in brief: (§3)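 Cell-based αvβ3 assay: HEK 293 cells transfected with human αvβ3; inhibition of adhesion to purified human vitronectin measured; IC50 values are means of two experiments, each in triplicate, run with an internal standard.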

Series [5] deals with T1, Integrin alpha-V/beta-3. The series can be described thus: Binding affinity for alphaV-beta3 vitronectin receptor. Type of series: protein-complex assay. An outline of the steps: as §1
Series [6] has as its target T1, Integrin alpha-V/beta-3. Briefly: Inhibition of HEK 293 cell adhesion to vitronectin by human alphaV-beta3 integrin. It counts as cell-based, HEK293. An outline of the steps: as §3
For series [7], the target named is Integrin alpha-IIb/beta-3 (Homo sapiens, UniProt P05106+P08514). Briefly: Binding affinity for alphaIIb-beta3 vitronectin receptor. Type of series: protein-complex assay.
The next series is filed under the species Homo sapiens. Briefly: Compound was tested for the inhibition of human vascular smooth muscle cell migration. It counts as functional.

Sequence of Integrin alpha-V/beta-5 (P06756 31-889 limits assumed): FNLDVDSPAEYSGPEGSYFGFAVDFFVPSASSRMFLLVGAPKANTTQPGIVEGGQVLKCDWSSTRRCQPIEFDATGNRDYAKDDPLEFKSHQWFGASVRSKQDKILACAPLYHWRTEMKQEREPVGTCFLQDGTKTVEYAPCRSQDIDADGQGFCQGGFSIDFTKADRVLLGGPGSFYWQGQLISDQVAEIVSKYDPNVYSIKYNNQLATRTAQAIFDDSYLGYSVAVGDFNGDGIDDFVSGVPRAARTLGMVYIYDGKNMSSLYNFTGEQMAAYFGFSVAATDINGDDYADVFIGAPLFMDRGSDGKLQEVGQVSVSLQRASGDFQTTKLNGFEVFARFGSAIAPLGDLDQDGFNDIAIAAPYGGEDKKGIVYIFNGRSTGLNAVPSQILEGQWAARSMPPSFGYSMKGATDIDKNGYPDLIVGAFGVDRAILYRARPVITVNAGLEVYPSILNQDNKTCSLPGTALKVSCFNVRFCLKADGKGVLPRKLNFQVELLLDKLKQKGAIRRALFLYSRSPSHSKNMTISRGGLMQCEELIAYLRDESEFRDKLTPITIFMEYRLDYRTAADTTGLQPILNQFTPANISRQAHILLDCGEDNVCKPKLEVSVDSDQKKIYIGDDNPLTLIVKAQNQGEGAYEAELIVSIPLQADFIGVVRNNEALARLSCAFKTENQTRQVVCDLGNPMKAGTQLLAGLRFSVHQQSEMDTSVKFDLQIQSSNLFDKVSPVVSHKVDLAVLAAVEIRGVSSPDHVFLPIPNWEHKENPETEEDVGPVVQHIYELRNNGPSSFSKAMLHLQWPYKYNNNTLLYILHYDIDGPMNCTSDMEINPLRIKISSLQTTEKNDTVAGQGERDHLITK
Sequence of Integrin alpha-V/beta-5 (P06756 891-1048 limits assumed): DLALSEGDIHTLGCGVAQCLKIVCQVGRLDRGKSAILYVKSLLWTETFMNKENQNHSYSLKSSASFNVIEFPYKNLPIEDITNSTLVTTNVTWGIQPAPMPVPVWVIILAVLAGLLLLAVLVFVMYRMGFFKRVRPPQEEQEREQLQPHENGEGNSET
Sequence of Integrin alpha-V/beta-5 (P18084 24-799 limits assumed): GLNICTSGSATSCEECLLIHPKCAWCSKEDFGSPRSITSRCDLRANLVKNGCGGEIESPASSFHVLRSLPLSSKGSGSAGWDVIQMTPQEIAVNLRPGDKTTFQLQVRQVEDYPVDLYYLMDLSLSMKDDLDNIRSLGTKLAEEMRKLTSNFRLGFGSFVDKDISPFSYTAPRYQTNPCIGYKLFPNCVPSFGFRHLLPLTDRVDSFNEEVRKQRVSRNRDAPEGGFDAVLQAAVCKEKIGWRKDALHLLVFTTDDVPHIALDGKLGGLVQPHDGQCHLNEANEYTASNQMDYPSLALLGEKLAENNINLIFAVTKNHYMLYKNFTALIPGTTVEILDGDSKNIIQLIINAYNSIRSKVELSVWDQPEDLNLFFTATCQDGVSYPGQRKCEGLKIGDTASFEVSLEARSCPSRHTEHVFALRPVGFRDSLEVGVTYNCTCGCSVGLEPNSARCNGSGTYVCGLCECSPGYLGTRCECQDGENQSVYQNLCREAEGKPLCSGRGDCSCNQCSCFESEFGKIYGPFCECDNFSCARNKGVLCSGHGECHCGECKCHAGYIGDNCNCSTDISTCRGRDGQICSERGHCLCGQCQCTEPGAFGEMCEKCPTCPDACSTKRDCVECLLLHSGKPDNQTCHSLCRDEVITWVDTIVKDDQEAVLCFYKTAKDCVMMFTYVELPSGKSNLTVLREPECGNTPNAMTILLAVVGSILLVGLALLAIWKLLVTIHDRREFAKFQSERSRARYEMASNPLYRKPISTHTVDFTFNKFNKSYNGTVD
T1 sequence (P05106 27-788 limits assumed): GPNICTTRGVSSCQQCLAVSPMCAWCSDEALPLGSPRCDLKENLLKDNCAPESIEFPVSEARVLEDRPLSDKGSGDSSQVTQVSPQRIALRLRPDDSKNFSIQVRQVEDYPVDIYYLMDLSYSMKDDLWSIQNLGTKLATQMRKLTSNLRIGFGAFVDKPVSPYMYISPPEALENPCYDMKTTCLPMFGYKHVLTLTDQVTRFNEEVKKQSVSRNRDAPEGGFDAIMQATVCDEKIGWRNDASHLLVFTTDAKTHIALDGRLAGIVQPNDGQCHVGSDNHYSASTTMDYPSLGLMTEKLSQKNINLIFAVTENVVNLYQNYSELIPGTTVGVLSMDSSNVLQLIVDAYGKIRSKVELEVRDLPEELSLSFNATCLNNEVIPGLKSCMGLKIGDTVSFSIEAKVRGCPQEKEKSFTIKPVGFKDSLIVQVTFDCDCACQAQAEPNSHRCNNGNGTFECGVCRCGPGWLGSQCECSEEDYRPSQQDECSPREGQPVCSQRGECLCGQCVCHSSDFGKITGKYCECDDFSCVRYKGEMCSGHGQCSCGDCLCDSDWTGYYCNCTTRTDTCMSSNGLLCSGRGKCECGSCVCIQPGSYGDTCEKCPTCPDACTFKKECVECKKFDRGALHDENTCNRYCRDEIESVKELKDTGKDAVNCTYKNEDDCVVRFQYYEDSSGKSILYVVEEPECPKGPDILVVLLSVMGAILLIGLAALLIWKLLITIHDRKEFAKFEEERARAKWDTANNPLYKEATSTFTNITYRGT
T1 sequence (P06756 31-889 limits assumed): as the sequence (P06756 31-889 limits assumed) above
T1 sequence (P06756 891-1048 limits assumed): as the sequence (P06756 891-1048 limits assumed) above
Sequence of Integrin alpha-IIb/beta-3 (P05106 27-788 limits assumed): as the sequence (P05106 27-788 limits assumed) above
Sequence of Integrin alpha-IIb/beta-3 (P08514 32-887 limits assumed): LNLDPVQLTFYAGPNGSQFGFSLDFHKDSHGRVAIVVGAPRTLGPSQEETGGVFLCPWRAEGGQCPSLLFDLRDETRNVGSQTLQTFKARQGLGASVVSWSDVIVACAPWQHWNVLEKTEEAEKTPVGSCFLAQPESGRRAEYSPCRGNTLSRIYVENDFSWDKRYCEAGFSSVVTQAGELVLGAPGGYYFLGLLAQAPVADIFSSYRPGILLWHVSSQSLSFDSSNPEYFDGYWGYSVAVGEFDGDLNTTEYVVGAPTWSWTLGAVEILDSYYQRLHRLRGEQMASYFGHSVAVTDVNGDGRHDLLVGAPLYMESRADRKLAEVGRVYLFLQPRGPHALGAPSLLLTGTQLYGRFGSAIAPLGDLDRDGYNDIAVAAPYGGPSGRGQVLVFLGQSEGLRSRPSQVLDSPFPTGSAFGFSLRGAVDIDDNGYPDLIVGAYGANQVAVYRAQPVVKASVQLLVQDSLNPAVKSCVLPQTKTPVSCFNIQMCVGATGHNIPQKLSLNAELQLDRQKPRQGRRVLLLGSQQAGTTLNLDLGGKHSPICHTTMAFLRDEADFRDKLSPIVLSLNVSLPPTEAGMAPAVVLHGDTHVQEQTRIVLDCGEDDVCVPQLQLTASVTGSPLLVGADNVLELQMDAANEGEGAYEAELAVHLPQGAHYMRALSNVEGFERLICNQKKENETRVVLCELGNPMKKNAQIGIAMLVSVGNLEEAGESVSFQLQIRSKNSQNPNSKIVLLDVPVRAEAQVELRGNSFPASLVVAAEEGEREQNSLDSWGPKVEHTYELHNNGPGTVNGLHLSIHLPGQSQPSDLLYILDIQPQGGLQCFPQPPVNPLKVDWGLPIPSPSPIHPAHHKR
Sequence of Integrin alpha-IIb/beta-3 (P08514 891-1039 limits assumed): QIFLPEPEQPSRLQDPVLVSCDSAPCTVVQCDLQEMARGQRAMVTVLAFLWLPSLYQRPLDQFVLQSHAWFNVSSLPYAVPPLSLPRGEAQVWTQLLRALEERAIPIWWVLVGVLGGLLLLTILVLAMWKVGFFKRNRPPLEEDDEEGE

At Integrin alpha-V/beta-5, `O=C(O)C[C@@H]1Cc2ccc(OCCCNc3ccccn3)cc2Cc2ccccc21` gave a Ki of 0.0026 µM.
On to `O=C(O)C[C@H](Cc1ccc(OCCCNc2ccccn2)cc1)c1ccccc1`, for which the half-life in series [1] is 2.4 h. The compound also registered a bioavailability in [2] of 100%. Besides, in series [3], the clearance stood at 0.432 L/h/kg. In addition, at Integrin alpha-V/beta-3 [4], the concentration for half-maximal inhibition (IC50) was determined as 0.47 µM. For the same compound, the Ki at Integrin alpha-V/beta-3 [5] is 0.012 µM.
With `O=C(O)CC(Cc1ccc(OCCCNc2ccccn2)cc1)c1ccccc1` (centres undefined), the IC50 at Integrin alpha-V/beta-3 [6] was determined as 0.5 µM. Further, the values for the Ki (on Integrin alpha-V/beta-3 [5]; at Integrin alpha-V/beta-5; in series [7]) were 0.032 µM, 0.006 µM and greater than 10 µM, respectively.
`O=C(O)C[C@H](Cc1ccc(OCCc2ccc3c(n2)NCCC3)cc1)c1ccccc1` registered a half-life in [1] of 1.58 h. Also, the bioavailability in [2] turned out to be 100%. Also, the clearance in series [3] was found to be 0.36 L/h/kg. Besides, the 50% inhibitory concentration (IC50) in the series listed under Homo sapiens is 0.026 µM; on Integrin alpha-V/beta-3 [4], 0.03 µM. The Ki at Integrin alpha-V/beta-3 [5] amounted to 0.0025 µM; at Integrin alpha-V/beta-5 it was 0.0025 µM; in series [7] it was 36 µM.
As for `CNc1cccc(CCOc2ccc(C[C@@H](CC(=O)O)c3ccccc3)cc2)n1`, in series [1], the half-life is 5.17 h. Further, the bioavailability in series [2] was 100%. Moreover, the clearance in [3] came out at 0.294 L/h/kg. In addition, the IC50 on Integrin alpha-V/beta-3 [4] came to 0.33 µM. At Integrin alpha-V/beta-3 [5], this compound registered a Ki of 0.007 µM.
On to `O=C(O)C[C@@H](Cc1ccc(OCCCNc2ccccn2)cc1)c1ccccc1`, for which the Ki on Integrin alpha-V/beta-3 [5] was 0.17 µM.

The values above are taken from ChEMBL document CHEMBL1136710, “Phenylbutyrates as potent, orally bioavailable vitronectin receptor (integrin alphavbeta3) antagonists” (Bioorg Med Chem Lett, 2003).
